The results in this text go back to ChEMBL document CHEMBL1148053, “(+)-(S)-dihydroaeruginoic acid, an inhibitor of Septoria tritici and other phytopathogenic fungi and bacteria, produced by Pseudomonas fluorescens” (1994).

Assay [1] relates to Rhizoctonia solani. The assay can be described thus: Antifungal activity against Rhizoctonia solani DL5588 assessed as colony reduction at 100 ug/disk after 2 to 6 days by paper disk agar diffusion method relative to control. Type of assay: functional. Set-up: scale not given: the % may be the effect or the level left. Put shortly:
(§1)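 Tested on one-fourth-strength potato dextrose agar. A 5-mm mycelial agar plug from the colony edge was placed at the dish centre. A 6-mm disc with the compound in Me₂CO and an Me₂CO-only control disc were set on opposite sides, each 30 mm from the plug. After 2-6 days, colony radii were measured along the line joining the discs. Values are the mean of nine (3 weighings × 3 discs), analysed by two-way ANOVA.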

The subject of assay [2] is Rhizoctonia solani. The assay can be described thus: Antifungal activity against Rhizoctonia solani DL5588 assessed as colony reduction at 200 ug/disk after 2 to 6 days by paper disk agar diffusion method relative to control. Type of assay: functional. Also noted: scale not given: the % may be the effect or the level left. Put shortly:
as §1

For assay [3], the system named is Globisporangium ultimum. As to the kind of experiment: Antifungal activity against Pythium ultimum RG-5601 assessed as colony reduction at 100 ug/disk after 2 to 6 days by paper disk agar diffusion method relative to control. Type of assay: functional. Set-up: scale not given: the % may be the effect or the level left. Put shortly:
(§2)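 Paper-disc agar-diffusion on one-fourth-strength PDA. Mycelial agar plug (5 mm) from culture edge placed at plate centre; 6-mm disc loaded with compound in Me2CO and Me2CO-only control disc set on opposite sides, each 30 mm from plug. After 2-6 days (per growth rate), colony radii measured along line joining disc centres. Three separate weighings × three discs (nine) per organism; two-way ANOVA.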

Assay [4] has as its system Globisporangium ultimum. The assay can be described thus: Antifungal activity against Pythium ultimum RG-5601 assessed as colony reduction at 200 ug/disk after 2 to 6 days by paper disk agar diffusion method relative to control. Type of assay: functional. Set-up: scale not given: the % may be the effect or the level left. Put shortly:
as §2

Assay [5] deals with Botrytis cinerea. The assay can be described thus: Antifungal activity against Botrytis cinerea DL6050 assessed as colony reduction at 100 ug/disk after 2 to 6 days by paper disk agar diffusion method relative to control. Type of assay: functional. Also noted: scale not given: the % may be the effect or the level left. Put shortly:
as §1

The subject of assay [6] is Botrytis cinerea. The assay can be described thus: Antifungal activity against Botrytis cinerea DL6050 assessed as colony reduction at 200 ug/disk after 2 to 6 days by paper disk agar diffusion method relative to control. Set-up: scale not given: the % may be the effect or the level left. Type of assay: functional. Put shortly:
as §1

Assay [7] has as its system Athelia rolfsii. As to the kind of experiment: Antifungal activity against Sclerotium rolfsii RG-1984 assessed as colony reduction at 100 ug/disk after 2 to 6 days by paper disk agar diffusion method relative to control. Type of assay: functional, Agroathelia rolfsii. Set-up: scale not given: the % may be the effect or the level left. Put shortly: as §2
Assay [8] relates to Athelia rolfsii. The assay can be described thus: Antifungal activity against Sclerotium rolfsii RG-1984 assessed as colony reduction at 200 ug/disk after 2 to 6 days by paper disk agar diffusion method relative to control. Type of assay: functional, Agroathelia rolfsii. Set-up: scale not given: the % may be the effect or the level left. Put shortly:
as §2

In assay [9] the test system is Colletotrichum gloeosporioides. The assay can be described thus: Antifungal activity against Colletotrichum gloeosporioides DL5605 assessed as colony reduction at 100 ug/disk after 2 to 6 days by paper disk agar diffusion method relative to control. Set-up: scale not given: the % may be the effect or the level left. Type of assay: functional. Put shortly:
as §1

The test system of assay [10] is Colletotrichum gloeosporioides. The assay can be described thus: Antifungal activity against Colletotrichum gloeosporioides DL5605 assessed as colony reduction at 200 ug/disk after 2 to 6 days by paper disk agar diffusion method relative to control. Type of assay: functional. Also noted: scale not given: the % may be the effect or the level left. Put shortly:
as §1

The test system of assay [11] is Fusarium oxysporum. The assay can be described thus: Antifungal activity against Fusarium oxysporum Fo0593-22 assessed as colony reduction at 100 ug/disk after 2 to 6 days by paper disk agar diffusion method relative to control. Also noted: scale not given: the % may be the effect or the level left. Type of assay: functional. Put shortly:
as §1

Assay [12] has as its system Fusarium oxysporum. As to the kind of experiment: Antifungal activity against Fusarium oxysporum Fo0593-22 assessed as colony reduction at 200 ug/disk after 2 to 6 days by paper disk agar diffusion method relative to control. Type of assay: functional. Set-up: scale not given: the % may be the effect or the level left. Put shortly:
as §1

The subject of assay [13] is Bacillus subtilis. As to the kind of experiment: Antibacterial activity against Bacillus subtilis Bs1091 at 100 ug/disk by paper disk agar diffusion method. Type of assay: functional. Conditions: read-out: IZ. Put shortly: (§3)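 Paper-disc agar-diffusion assay on Luria agar (tryptone, yeast extract, NaCl, agar), the medium used for maintaining and testing the bacteria. The compound was dissolved in Me₂CO and absorbed onto 6-mm paper discs at the stated amount per disc. Three separately weighed solutions were used, with three discs each, giving nine measurements per organism.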

Assay [14] has as its system Bacillus subtilis. The assay can be described thus: Antibacterial activity against Bacillus subtilis Bs1091 at 200 ug/disk by paper disk agar diffusion method. Type of assay: functional. Conditions: read-out: IZ. Put shortly:
as §3

In assay [15] the test system is Pantoea agglomerans. The assay can be described thus: Antibacterial activity against Erwinia herbicola SM-824 at 100 ug/disk by paper disk agar diffusion method. Type of assay: functional. Conditions: read-out: IZ. Put shortly: as §3
Assay [16] relates to Pantoea agglomerans. The assay can be described thus: Antibacterial activity against Erwinia herbicola SM-824 at 200 ug/disk by paper disk agar diffusion method. Type of assay: functional. Conditions: read-out: IZ. Put shortly: as §3
Assay [17] concerns Staphylococcus. The assay can be described thus: Antibacterial activity against Staphylococcus albus Sal1091-4 at 100 ug/disk by paper disk agar diffusion method. Type of assay: functional. Conditions: read-out: IZ. Put shortly:
as §3

Assay [18] relates to Staphylococcus. As to the kind of experiment: Antibacterial activity against Staphylococcus albus Sal1091-4 at 200 ug/disk by paper disk agar diffusion method. Type of assay: functional. To be noted: read-out: IZ. Put shortly:
as §3

Assay [19] deals with Pseudomonas fluorescens. The assay can be described thus: Antibacterial activity against Pseudomonas fluorescens PFM2 at 100 ug/disk by paper disk agar diffusion method. Type of assay: functional. To be noted: read-out: IZ. Put shortly: as §3
Assay [20] concerns Pseudomonas fluorescens. As to the kind of experiment: Antibacterial activity against Pseudomonas fluorescens PFM2 at 200 ug/disk by paper disk agar diffusion method. Type of assay: functional. Conditions: read-out: IZ. Put shortly:
as §3

Assay [21] relates to Zymoseptoria tritici. The assay can be described thus: Antifungal activity against Septoria tritici ISR-SE93 assessed as diameter of zone of inhibition at 100 ug/disk after 2 to 6 days by paper disk agar diffusion method. To be noted: read-out: IZ.
The subject of assay [22] is Zymoseptoria tritici. As to the kind of experiment: Antifungal activity against Septoria tritici ISR-SE93 assessed as diameter of zone of inhibition at 200 ug/disk after 2 to 6 days by paper disk agar diffusion method. To be noted: read-out: IZ.

For the compound `O=C(O)[C@@H]1CSC(c2ccccc2O)=N1`, the Activity in the assay on Rhizoctonia solani [1] is listed as 6%; in the assay with Rhizoctonia solani [2], 17%; in the assay with Globisporangium ultimum [3] it was 12%; with Globisporangium ultimum [4], 33%; in the assay on Botrytis cinerea [5], 36%; with Botrytis cinerea [6], 46%. The Activity was determined as 32% in the assay on Athelia rolfsii [7]; 52% in the assay on Athelia rolfsii [8]; 8% in [9]; 9% in [10]; 5% in the assay on Fusarium oxysporum [11]; 11% in the assay on Fusarium oxysporum [12]. In addition, the zone of inhibition at 100 µg/disc in the assay on Bacillus subtilis [13] worked out at 14.9 mm; in the assay on Pantoea agglomerans [15] it was 8.2 mm; with Staphylococcus [17], 22 mm; in the assay with Pseudomonas fluorescens [19], 0 mm; in the assay with Zymoseptoria tritici [21], 0 mm. Also, the zone of inhibition at 200 µg/disc came to 19.7 mm with Bacillus subtilis [14]; 10.4 mm in the assay with Pantoea agglomerans [16]; 28.2 mm in the assay with Staphylococcus [18]; 0 mm with Pseudomonas fluorescens [20]; 13 mm in the assay on Zymoseptoria tritici [22].
Regarding `O=C(O)[C@H]1CSC(c2ccccc2O)=N1`, the Activity with Rhizoctonia solani [1] is on record as 1%; in the assay on Rhizoctonia solani [2], 5%; with Globisporangium ultimum [3], 22%; in the assay on Globisporangium ultimum [4] it was 43%; in the assay on Botrytis cinerea [5] it was 27%; in the assay on Botrytis cinerea [6], 43%. In addition, the Activity in the assay with Athelia rolfsii [7] was 32%; in the assay with Athelia rolfsii [8] it was 53%; in [9], 8%; in [10] it was 10%; in the assay with Fusarium oxysporum [11], 8%; in the assay with Fusarium oxysporum [12], 15%. Further, the zone of inhibition at 100 µg/disc in the assay with Bacillus subtilis [13] was found to be 10.8 mm; in the assay on Pantoea agglomerans [15] it was 6.7 mm; with Staphylococcus [17], 20.2 mm; in the assay on Pseudomonas fluorescens [19] it was 0 mm; in the assay with Zymoseptoria tritici [21], 0 mm. Also, the zone of inhibition at 200 µg/disc with Bacillus subtilis [14] was 13.3 mm; with Pantoea agglomerans [16], 8.7 mm; in the assay with Staphylococcus [18], 26.2 mm; with Pseudomonas fluorescens [20] it was 0 mm; with Zymoseptoria tritici [22], 13 mm.
